Screening data: PubChem, several laboratories
This excerpt belongs to a sample that is enriched for hits.
CHOP inhibitor: inhibitors of CHOP promoter induction, primary screen, cell-based, unfolded protein response, luciferase reporter; 3.8% of 220,000 active; AID 2732, 2010; inhibition, % at 10 µM; CHO-K1 CHOP-promoter luciferase, tunicamycin-induced, 15-18 h;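 active = compounds that reduced the stress-induced luciferase reporter signal by more than about 70% of percent inhibition, limit read from the data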
XBP1 UPR activ: activators of adaptive XBP1 UPR arm, primary screen, cell-based, CHO-XBP1 luciferase reporter, luminescence, uHTS. 0.33% of 330,000 active. IRE1-XBP1 UPR activation; percent of tunicamycin response, DMSO as zero. activation, % at 20 µM;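 active = versus positive control, 20 µM dose yields 30% or more activation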
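Assay system: IRE1-XBP1 luciferase reporter CHO line. Input: 1000 cells/well. Buffer or medium: F12 with 10% serum. Doses: 20 µM, 1% DMSO. Times: overnight seeding at 37 °C, 6 h compound treatment at 37 °C. Technique: Steady-Glo luciferase glow luminescence, 10 min after reagent addition.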
CTSL1 counter: Fasciola hepatica cathepsin L1 inhibitors, primary screen, counter-screen for PFM18AAP inhibitor project, biochemical, QFRET, fluorogenic peptide substrate; recombinant F. hepatica cathepsin L1, Z-Leu-Arg-MCA fluorescence; 0.49% of 300,000 active; inhibition, % at 5.96 µM; AID 1906, 2009;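 active = inhibition above the mean of all tested compounds plus 3 SD, set per screening campaign, cut at about 17% in these data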
UPR CHOP act: activators of apoptotic CHOP UPR arm, primary screen, cell-based, CHO-CHOP luciferase reporter, luminescence, uHTS; UPR activation; percent of tunicamycin response over DMSO baseline; activation, % at 10 µM; 0.34% of 330,000 active;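 active = at 10 µM dose, activation of 40% or more, normalized to positive control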
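Assay system: CHO-CHOP cells, stable luciferase reporter of PERK-eIF2a-CHOP signalling / Buffer or medium: F12 plus 10% serum / Compound dosing: one dose, 10 µM in 0.5% DMSO / Times: 6 h compound treatment, 37 °C / Technique: luciferase luminescence / Read-out: % reporter activation, DMSO baseline versus tunicamycin full activation / Benchmarks: tunicamycin and DMSO controls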
UCH37 inh: inhibitors of human UCH37 deubiquitinase, primary screen, biochemical, Ub-AMC cleavage, fluorescence; Ubiquitin carboxyl-terminal hydrolase isozyme L5 (Homo sapiens), Q9Y5K5; purified proteasome/UCH37; inhibition, % (no concentration beside the values); 0.33% of 330,000 active; AID 588478, 2011;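 active = mean inhibition over replicate wells above about 20%, limit read from the data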
Target sequence (Q9Y5K5 whole entry, looked up): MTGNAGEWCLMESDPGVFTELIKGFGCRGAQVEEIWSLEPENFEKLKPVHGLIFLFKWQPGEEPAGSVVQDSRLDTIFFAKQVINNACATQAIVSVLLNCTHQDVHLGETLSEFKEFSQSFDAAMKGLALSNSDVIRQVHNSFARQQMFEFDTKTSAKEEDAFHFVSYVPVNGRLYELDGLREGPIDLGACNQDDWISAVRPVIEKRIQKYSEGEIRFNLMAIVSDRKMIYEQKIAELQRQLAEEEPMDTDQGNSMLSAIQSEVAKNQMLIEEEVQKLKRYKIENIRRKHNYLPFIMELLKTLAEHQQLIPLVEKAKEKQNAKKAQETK
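Material: human UCH37 enzyme supplied as purified proteasome complex. Measure: % inhibition of Ub-AMC cleavage fluorescence. Medium: pH 7.4 Tris-HCl (50 mM) with ovalbumin, ATP-MgCl2, DTT. Times: 30 min preincubation with enzyme, 25 min cleavage at room temperature. Detection: AMC fluorescence intensity at 355/460 nm.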
CHOP confirm: retest of CHOP induction inhibitors, confirmation, cell-based; inhibition, % at 10 µM; 45% of 2,100 active; CHO-CHOP promoter luciferase reporter, tunicamycin-induced, luminescence; shares compounds with CHOP inhibitor;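 active = mean of three repeat readings of reporter signal inhibition above a set limit, cut at about 70% in these data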
Hits are given with their value.

What do the screens show for `O=C(NCc1ccccc1)c1cccc(COc2ccc3c(c2)CCC3)c1`?
CHOP inhibitor: inactive; XBP1 UPR activ: inactive; CTSL1 counter: inactive; UPR CHOP act: inactive; UCH37 inh: inactive

What do the screens show for `COc1ccc(C(=O)/C=C/C(=O)N(CC(=O)NC2CCCCC2)Cc2ccc(F)cc2)c(O)c1`?
CHOP inhibitor: 107.7; UCH37 inh: inactive; CHOP confirm: 140.1

How did O=C(NN=Cc1ccc(OCc2ccc(F)cc2)cc1)c1ccccc1 do in these assays?
UCH37 inh: inactive

How did CCOc1ccc(-c2nc(N)ncc2Oc2cccc(OC)c2)c(O)c1 do in these assays?
CHOP inhibitor: 109.7; XBP1 UPR activ: inactive; CTSL1 counter: inactive; UPR CHOP act: inactive; UCH37 inh: inactive; CHOP confirm: inactive

Results for CCN1CCN(Cc2ccc(NC(=O)c3cc(NC(=O)c4cncc(-c5ccc(C#N)cc5)c4)cc(OC)c3)cc2C(F)(F)F)CC1 ?
CHOP inhibitor: 107; XBP1 UPR activ: inactive; CTSL1 counter: inactive; UPR CHOP act: inactive; UCH37 inh: inactive; CHOP confirm: inactive

What do the screens show for `CCOC(=O)C1=C(Cc2ccc(C)cc2)C(=O)c2ccccc2C1=O`?
CHOP inhibitor: 103.9; XBP1 UPR activ: inactive; CTSL1 counter: inactive; UPR CHOP act: 97.5; CHOP confirm: inactive

Results for COc1ccccc1OCC(=O)N(Cc1nc(-c2ccccc2)no1)C(C)C ?
XBP1 UPR activ: inactive; CTSL1 counter: inactive; UPR CHOP act: inactive; UCH37 inh: inactive

Results for Cc1cc(NC(=NS(=O)(=O)c2ccc(Cl)cc2)c2ccc(F)cc2)no1 ?
UCH37 inh: inactive

How did O=C(NN=Cc1cc([N+](=O)[O-])ccc1Cl)c1cnccn1 do in these assays?
UCH37 inh: inactive

Results for COc1cccc(NC(=O)NCCc2ccc(Cl)cc2)c1 ?
CHOP inhibitor: inactive; XBP1 UPR activ: inactive; CTSL1 counter: inactive; UPR CHOP act: inactive; UCH37 inh: inactive

How did O=[N+]([O-])c1ccc(NC(=S)NCCc2ccc(Cl)cc2)cc1 do in these assays?
CHOP inhibitor: 105.3; XBP1 UPR activ: inactive; CTSL1 counter: inactive; UPR CHOP act: inactive; UCH37 inh: inactive; CHOP confirm: 94.0

How did Oc1ccc(-c2nccc(-c3ccc(Cl)cc3)n2)cc1 do in these assays?
CHOP inhibitor: inactive; XBP1 UPR activ: inactive; CTSL1 counter: inactive; UPR CHOP act: inactive; UCH37 inh: inactive

What do the screens show for `COc1ccc(CCn2c3c(c(=O)[nH]c2=O)C(NC(=O)c2cccs2)(C(F)(F)F)C(=O)N3)cc1OC` (stereo unspecified)?
CHOP inhibitor: inactive; XBP1 UPR activ: inactive; CTSL1 counter: inactive; UPR CHOP act: inactive; UCH37 inh: inactive

What do the screens show for `O=c1c2ccccc2c(C=Nc2cccc(O)c2)c(O)n1-c1ccc2c(c1)OCO2`?
CHOP inhibitor: 107.3; XBP1 UPR activ: inactive; CTSL1 counter: inactive; UPR CHOP act: inactive; UCH37 inh: inactive; CHOP confirm: inactive

What do the screens show for `COc1ccc(OC)c(/C(O)=C/C(=O)C(=O)Nc2cc(C)cc(C)c2)c1`?
CHOP inhibitor: 105.5; XBP1 UPR activ: inactive; CTSL1 counter: inactive; UPR CHOP act: inactive; CHOP confirm: inactive

What do the screens show for `CCCC(=O)Nc1cccc(-c2nc3ccccc3o2)c1`?
CHOP inhibitor: inactive; XBP1 UPR activ: inactive; CTSL1 counter: inactive; UPR CHOP act: inactive; UCH37 inh: inactive

How did COC(=O)c1cc(N=Cc2c(O)c3ccccc3oc2=O)cc(C(=O)OC)c1 do in these assays?
XBP1 UPR activ: inactive; CTSL1 counter: inactive; UPR CHOP act: inactive; UCH37 inh: inactive

How did C=C(C)COc1ccc(-c2[nH]ncc2Oc2ccc(OC)cc2)c(O)c1 do in these assays?
CHOP inhibitor: inactive; XBP1 UPR activ: inactive; CTSL1 counter: inactive; UPR CHOP act: inactive; UCH37 inh: inactive

How did CCN(CC)c1ccc(NC2=C(Cl)C(=O)c3ccccc3C2=O)cc1 do in these assays?
CHOP inhibitor: 106.8; CTSL1 counter: inactive; UCH37 inh: inactive; CHOP confirm: inactive

How did Cc1ccc(/C=N/NC(=O)CSCc2ccc(Cl)cc2)cc1 do in these assays?
CHOP inhibitor: 110; XBP1 UPR activ: inactive; CTSL1 counter: inactive; UPR CHOP act: inactive; CHOP confirm: 89

Results for CC(CC(=O)NC12CC3CC(CC(C3)C1)C2)=NNC(=O)c1ccc(F)cc1 ?
UCH37 inh: inactive

Results for O=Nc1ccc(O)c2ncccc12 ?
CHOP inhibitor: 106.2; XBP1 UPR activ: inactive; CTSL1 counter: inactive; UPR CHOP act: inactive; UCH37 inh: inactive; CHOP confirm: 108.3

What do the screens show for `Cc1cccc(NC(=S)NN=Cc2cccc(O)c2)c1C`?
UCH37 inh: inactive

How did C/C(C=NNc1nnc2c(n1)[nH]c1ccccc12)=C\c1ccco1 do in these assays?
UCH37 inh: inactive

How did Cc1cc(C)c(COCc2cc(/C=N/O)c(C)cc2C)cc1/C=N/O do in these assays?
CHOP inhibitor: 108; XBP1 UPR activ: inactive; CTSL1 counter: inactive; UPR CHOP act: inactive; CHOP confirm: inactive

How did Cc1ccc2oc(-c3cccc(NC(=O)Cc4cccs4)c3)nc2c1 do in these assays?
CHOP inhibitor: 97.7; XBP1 UPR activ: inactive; CTSL1 counter: inactive; UPR CHOP act: inactive; UCH37 inh: inactive; CHOP confirm: inactive

What do the screens show for `O=C(Cc1ccccc1)Nc1cccc(N2C(=O)C=CC2=O)c1`?
CHOP inhibitor: 109; CTSL1 counter: inactive; UCH37 inh: inactive; CHOP confirm: 132

What do the screens show for `NC(N)=N/N=C/c1ccc(OCc2ccc(Cl)cc2)cc1`?
CHOP inhibitor: 107; XBP1 UPR activ: inactive; CTSL1 counter: inactive; UPR CHOP act: inactive; CHOP confirm: inactive

How did COCCn1c(SCC(=O)Nc2ccc(C)cc2C)nc2c(oc3ccccc32)c1=O do in these assays?
CHOP inhibitor: 100.7; XBP1 UPR activ: inactive; CTSL1 counter: inactive; UPR CHOP act: inactive; UCH37 inh: inactive; CHOP confirm: inactive

How did O=C(Nc1nnc(COc2ccccc2F)s1)Nc1ccccc1F do in these assays?
CHOP inhibitor: 99.1; XBP1 UPR activ: inactive; CTSL1 counter: inactive; UPR CHOP act: inactive; UCH37 inh: inactive; CHOP confirm: inactive

How did Cc1cc(N2C(=O)C=CC2=O)c([N+](=O)[O-])cc1C do in these assays?
CHOP inhibitor: 108; XBP1 UPR activ: inactive; CTSL1 counter: inactive; UPR CHOP act: inactive; UCH37 inh: inactive; CHOP confirm: inactive

What do the screens show for `O=c1[nH]c(/C(Cl)=C/c2cc(Cl)ccc2O)nc2cc(Cl)ccc12`?
CHOP inhibitor: 99.6; XBP1 UPR activ: inactive; CTSL1 counter: inactive; UPR CHOP act: inactive; UCH37 inh: inactive; CHOP confirm: inactive

How did Fc1ccc(-n2cc(-c3ccccc3)c3c(NN4CCOCC4)ncnc32)cc1 do in these assays?
CHOP inhibitor: inactive; XBP1 UPR activ: inactive; CTSL1 counter: inactive; UPR CHOP act: inactive; UCH37 inh: inactive
